ChEMBL document CHEMBL4184225, “Discovery of selective 2,4-diaminoquinazoline toll-like receptor 7 (TLR 7) agonists” (Bioorg Med Chem Lett, 2018)

How the values were obtained:
[1] = Tmax in Sprague-Dawley rat at 10 mg/kg, po; type: ADME, organism-based; conditions: in vivo
Outline: (§1)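 Healthy male Sprague-Dawley rats given a single oral dose of 10 mg/kg. Portal vein plasma, systemic plasma and liver sampled. Cmax and Tmax determined, and AUC over 0–last. Liver/plasma ratio calculated from AUC(0-last).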

[2] = Oral bioavailability in Sprague-Dawley rat at 10 mg/kg; type: ADME, organism-based; conditions: in vivo
[3] = Cmax in Sprague-Dawley rat liver at 10 mg/kg, po
Rattus norvegicus = assay: Plasma clearance in Sprague-Dawley rat at 2.5 mg/kg, iv relative hepatic blood flow; type: ADME, organism-based; conditions: in vivo
[4] = Cmax in Sprague-Dawley rat portal vein at 10 mg/kg, po; type: ADME, organism-based; parameters: dose 10 mg/kg, route oral; outline: as §1
[5] = Plasma clearance in Sprague-Dawley rat at 2.5 mg/kg, iv; type: ADME, organism-based
[6] = Cmax in C57BL/6 mouse plasma at 1 mg/kg, po administered as single dose; type: ADME, organism-based; parameters: dose 1 mg/kg, route oral
Outline: (§2)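 Healthy C57BL/6 mice given a single oral dose (1 or 5 mg/kg). Plasma and liver drug levels measured over time to give Tmax, Cmax and AUC0-last. Three mice per time point, reported as geometric mean.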

[7] = AUClast in C57BL/6 mouse plasma at 1 mg/kg, po administered as single dose; type: ADME, organism-based; parameters: dose 1 mg/kg, time 0 - last, route oral; outline: as §2
Mus musculus [8] = assay: Induction of IFN-alpha production in C57BL/6 mouse liver assessed as peak IFN-alpha level at 1 mg/kg, po administered as single dose by ELISA; type: functional
Outline: (§3)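 Healthy C57BL/6 mice given a single oral dose (1 or 5 mg/kg). Mouse IFN-α measured by ELISA in plasma and liver homogenates over time. Peak level (Fmax) and time of peak recorded. Three mice per time point, reported as geometric mean.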

Mus musculus [9] = assay: Induction of IFN-alpha production in C57BL/6 mouse liver assessed as time for peak induction of IFN-alpha at 1 mg/kg, po administered as single dose by ELISA; type: functional; outline: as §3
[10] = AUClast in C57BL/6 mouse liver at 1 mg/kg, po administered as single dose; type: ADME, organism-based; parameters: dose 1 mg/kg, time 0 - last, route oral; outline: as §2
Mus musculus [11] = assay: Induction of IFN-alpha production in C57BL/6 mouse plasma assessed as time for peak induction of IFN-alpha at 1 mg/kg, po administered as single dose by ELISA; type: functional; outline: as §3
[12] = Tmax in C57BL/6 mouse at 1 mg/kg, po administered as single dose; type: ADME, organism-based; conditions: in vivo; outline: as §2
Mus musculus [13] = assay: Induction of IFN-alpha production in C57BL/6 mouse plasma assessed as peak IFN-alpha level at 1 mg/kg, po administered as single dose by ELISA; type: functional; outline: as §3
[14] = Cmax in C57BL/6 mouse liver at 1 mg/kg, po administered as single dose; type: ADME, organism-based; parameters: dose 1 mg/kg, route oral; outline: as §2
Mus musculus [15] = assay: Induction of IFN-alpha production in C57BL/6 mouse liver assessed as time for peak induction of IFN-alpha at 5 mg/kg, po administered as single dose by ELISA; type: functional; outline: as §3
[16] = Cmax in C57BL/6 mouse liver at 5 mg/kg, po administered as single dose; type: ADME, organism-based; parameters: dose 5 mg/kg, route oral; conditions: in vivo; outline: as §2
[17] = Cmax in C57BL/6 mouse plasma at 5 mg/kg, po administered as single dose; type: ADME, organism-based; parameters: dose 5 mg/kg, route oral; outline: as §2
[18] = Tmax in C57BL/6 mouse at 5 mg/kg, po administered as single dose; type: ADME, organism-based; conditions: in vivo; outline: as §2
Mus musculus [19] = assay: Induction of IFN-alpha production in C57BL/6 mouse plasma assessed as peak IFN-alpha level at 5 mg/kg, po administered as single dose by ELISA; type: functional; outline: as §3
[20] = AUClast in C57BL/6 mouse liver at 5 mg/kg, po administered as single dose; type: ADME, organism-based; conditions: in vivo; outline: as §2
Mus musculus [21] = assay: Induction of IFN-alpha production in C57BL/6 mouse liver assessed as peak IFN-alpha level at 5 mg/kg, po administered as single dose by ELISA; type: functional; outline: as §3
[22] = AUClast in C57BL/6 mouse plasma at 5 mg/kg, po administered as single dose; type: ADME, organism-based; parameters: dose 5 mg/kg, route oral, time 0 - last; outline: as §2
[23] = Ratio of drug level in liver to plasma in C57BL/6 mouse at 1 mg/kg, po administered as single dose; type: ADME, organism-based; conditions: liver and plasma, 5 mg/kg, in the assay text read “5 mg/kg” for “1 mg/kg”
Outline: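 Single oral dose to healthy C57BL/6 mice. Liver and plasma drug exposure measured, three mice per time point as geometric mean, and expressed as liver-to-plasma ratio.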

Mus musculus [24] = assay: Induction of IFN-alpha production in C57BL/6 mouse plasma assessed as time for peak induction of IFN-alpha at 5 mg/kg, po administered as single dose by ELISA; type: functional; outline: as §3

With `CCCCNc1nc(N)nc2cccc(C(=O)N(C)Cc3ccccc3)c12` the Tmax [1] was 30 min, the bioavailability [2] was 1.2% and the Cmax [3] was 369 ng/g. For the same compound, the CL (Rattus norvegicus) was 79%, the Cmax [4] was 209 ng/mL and the clearance [5] was 55 mL/min/kg.
Work on `CCCCNc1nc(N)nc2ccccc12` yielded a Cmax [6] of 3 ng/mL, an AUC(0-t) [7] of 3 ng·h/mL and an Fmax (Mus musculus [8]) of 200 pg/mg. For the same compound, the Time (Mus musculus [9]) was 1 h, the AUC(0-t) [10] was 133 ng·h/mL and the Tmax [1] was 30 min. It also gave a bioavailability [2] of 5.4%, a Time (Mus musculus [11]) of 1 h and a Cmax [3] of 2030 ng/g. For the same compound, the Tmax [12] was 30 min, the Cmax [4] was 583 ng/mL and the Fmax (Mus musculus [13]) was 315 pg/mL. It also gave a Cmax [14] of 207 ng/mL and a clearance [5] of 163 mL/min/kg.
Compound `CCCCNc1nc(N)nc2cccc(C(=O)N[C@@H](C)c3ccccc3)c12` has a Time (Mus musculus [15]) of 4 h, a Cmax [16] of 3230 ng/g and a Cmax [17] of 142 ng/mL. The Tmax [18] was 60 min, the Tmax [1] was 240 min and the bioavailability [2] was 20%. The Fmax (Mus musculus [19]) was 2800 pg/mL, the AUClast [20] was 6619 ng·h/g and the Fmax (Mus musculus [21]) was 325 pg/mg. It also gave an AUC(0-t) [22] of 365 ng·h/mL, a Cmax [3] of 4930 ng/g and a Kp [23] of 23. It also gave a Cmax [4] of 276 ng/mL and a Time (Mus musculus [24]) of 4 h.
